Laboratory results as given in ChEMBL document CHEMBL1157576, “Development of selective and reversible pyrazoline based MAO-A inhibitors: Synthesis, biological evaluation and docking studies” (Bioorg Med Chem, 2010).

Experiments:
Format in all cases: tissue-based
[1] = molecular target: T1, Amine oxidase [flavin-containing] A (Rattus norvegicus, UniProt P21396); assay: Competitive inhibition of MAOA in rat liver homogenate after 60 mins by Lineweaver-Burke plot analysis; settings: read-out: Kic
T1 sequence (P21396 whole entry): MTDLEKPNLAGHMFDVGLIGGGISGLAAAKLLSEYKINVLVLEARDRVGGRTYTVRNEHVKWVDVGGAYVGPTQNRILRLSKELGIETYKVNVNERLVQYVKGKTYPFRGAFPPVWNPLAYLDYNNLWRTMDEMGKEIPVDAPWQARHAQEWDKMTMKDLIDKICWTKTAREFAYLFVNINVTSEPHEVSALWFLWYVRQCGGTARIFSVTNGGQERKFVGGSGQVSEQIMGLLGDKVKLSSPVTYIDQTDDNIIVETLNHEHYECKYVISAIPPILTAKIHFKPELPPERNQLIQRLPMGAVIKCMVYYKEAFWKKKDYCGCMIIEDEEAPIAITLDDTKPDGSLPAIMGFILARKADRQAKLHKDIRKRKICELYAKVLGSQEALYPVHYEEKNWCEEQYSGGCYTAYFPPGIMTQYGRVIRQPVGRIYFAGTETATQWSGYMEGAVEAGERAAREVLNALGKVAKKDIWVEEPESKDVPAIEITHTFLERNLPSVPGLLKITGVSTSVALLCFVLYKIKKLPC

[2] = molecular target: T1, Amine oxidase [flavin-containing] A; assay: Reversible inhibition of MAOA in rat liver homogenate assessed as recovery of enzyme activity at 1 to 1000 uM up to 24 hrs by dialysis
In short: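 Rat liver MAO was incubated with compound (1–1000 µM, DMSO ≤1%) at 37 °C for 0–60 min. It was then dialysed for 24 h at 37 °C against potassium phosphate buffer, pH 7.6. Recovered activity was measured by the Holt coupled assay using p-tyramine, with absorbance read at 498 nm.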

[3] = molecular target: T2, Amine oxidase [flavin-containing] B (Rattus norvegicus, UniProt P19643); assay: Competitive inhibition of MAOB in rat liver homogenate after 60 mins by Lineweaver-Burke plot analysis; settings: read-out: Kic
T2 sequence (P19643 whole entry): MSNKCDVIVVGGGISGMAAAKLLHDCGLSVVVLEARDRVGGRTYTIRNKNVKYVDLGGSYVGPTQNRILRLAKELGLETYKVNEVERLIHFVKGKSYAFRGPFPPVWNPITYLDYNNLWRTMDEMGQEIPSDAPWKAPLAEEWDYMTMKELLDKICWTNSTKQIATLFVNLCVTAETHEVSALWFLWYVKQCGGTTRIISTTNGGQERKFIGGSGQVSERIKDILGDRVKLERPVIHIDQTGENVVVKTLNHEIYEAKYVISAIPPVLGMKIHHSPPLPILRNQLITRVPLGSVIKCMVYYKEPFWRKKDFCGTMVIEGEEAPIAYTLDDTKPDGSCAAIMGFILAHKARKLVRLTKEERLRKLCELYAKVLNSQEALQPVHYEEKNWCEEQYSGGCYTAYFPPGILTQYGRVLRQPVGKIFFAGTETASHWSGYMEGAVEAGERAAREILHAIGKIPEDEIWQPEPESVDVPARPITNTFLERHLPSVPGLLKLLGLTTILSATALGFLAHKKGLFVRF

Row | Ki [1] | Activity [2] | Ki [3] | Compound
1 | 0.95 µM | Active | 1060 µM | COc1ccc(NC(=S)N2N=C(c3ccc(O)cc3)CC2c2ccco2)cc1 (configuration not stated)
2 | 0.48 µM | Active | 5010 µM | Cc1ccc(NC(=S)N2N=C(c3ccc(O)cc3)CC2c2ccco2)cc1 (configuration not stated)
3 | 0.755 µM | Active | 174 µM | COc1ccccc1NC(=S)N1N=C(c2ccc(O)cc2)CC1c1ccco1 (configuration not stated)
4 | 0.301 µM | Active | 44 µM | COc1ccccc1NC(=S)N1N=C(c2ccc(O)cc2)CC1c1cccs1 (configuration not stated)
5 | 0.701 µM | Active | 778 µM | Oc1ccc(C2=NN(C(=S)Nc3ccccc3)C(c3ccco3)C2)cc1 (configuration not stated)
6 | 0.281 µM | Active | 70.2 µM | Cc1ccccc1NC(=S)N1N=C(c2ccc(O)cc2)CC1c1cccs1 (configuration not stated)
7 | 0.15 µM | Active | 2210 µM | Cc1cccc(NC(=S)N2N=C(c3ccc(O)cc3)CC2c2cccs2)c1 (configuration not stated)
8 | 0.591 µM | Active | 580 µM | Cc1cccc(NC(=S)N2N=C(c3ccc(O)cc3)CC2c2ccco2)c1 (configuration not stated)
9 | 0.501 µM | Active | 7150 µM | COc1ccc(NC(=S)N2N=C(c3ccc(O)cc3)CC2c2cccs2)cc1 (configuration not stated)
10 | 0.351 µM | Active | 71.5 µM | Cc1ccc(NC(=S)N2N=C(c3ccc(O)cc3)CC2c2cccs2)cc1 (configuration not stated)
11 | 0.231 µM | Active | 28.8 µM | Cc1ccccc1NC(=S)N1N=C(c2ccc(O)cc2)CC1c1ccco1 (configuration not stated)
12 | 0.176 µM | Active | 460 µM | COc1cccc(NC(=S)N2N=C(c3ccc(O)cc3)CC2c2ccco2)c1 (configuration not stated)
13 | 0.48 µM | Active | 47 µM | Oc1ccc(C2=NN(C(=S)Nc3ccccc3)C(c3cccs3)C2)cc1 (configuration not stated)
14 | 0.181 µM | Active | 1100 µM | COc1cccc(NC(=S)N2N=C(c3ccc(O)cc3)CC2c2cccs2)c1 (configuration not stated)
